Laboratory results taken from ChEMBL document CHEMBL1144321, “Synthesis and evaluation of novel peripherally restricted kappa-opioid receptor agonists” (Bioorg Med Chem Lett, 2005).

Key:
Rattus norvegicus = assay: In vivo inhibition of formalin induced flinching after intra paw dosing of compound at 300 ug
Mus musculus = assay: Effective dose that induced platform sedation after subcutaneous administration in mice; assay type: functional; details: sc
In short: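 Mice screened first for baseline latency to step fully off a slightly raised platform (11 × 8 × 3 cm); animals with baseline >15 s excluded. Drug or vehicle (20% aqueous creamaphor) given s.c. at back of neck; latency retested 20 min later, 30 s cut-off. % sedation = (test − baseline)/(30 s − baseline) × 100; ED50 from dose–response.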

COc1cccc(C(CN2CCCC2)N(C)C(=O)Cc2ccc(C(F)(F)F)cc2)c1 (racemic)
Inhibition (Rattus norvegicus): 99%

CN(C(=O)Cc1ccc(C(F)(F)F)cc1)[C@H](CN1CCCC1)c1cccc(NC(=O)CCC(=O)O)c1
Inhibition (Rattus norvegicus): 73% | ED50 (Mus musculus): 47 mg/kg

CN(C(=O)Cc1ccc(C(F)(F)F)cc1)C(CN1CCCC1)c1cccc(OCC(=O)OC(C)(C)C)c1 (racemic)
Inhibition (Rattus norvegicus): 84% | ED50 (Mus musculus): 140 mg/kg

CN(C(=O)Cc1ccc(C(F)(F)F)cc1)[C@H](CN1CCCC1)c1ccccc1
Inhibition (Rattus norvegicus): 92% | ED50 (Mus musculus): 0.13 mg/kg

CN(C(=O)Cc1ccc(C(F)(F)F)cc1)C(CN1CCCC1)c1cccc(O)c1 (racemic)
Inhibition (Rattus norvegicus): 99%

CN(C(=O)Cc1ccc(C(F)(F)F)cc1)[C@H](CN1CCCC1)c1cccc(NS(N)(=O)=O)c1
Inhibition (Rattus norvegicus): 73% | ED50 (Mus musculus): 13 mg/kg

CN(C(=O)Cc1ccc(Cl)c(Cl)c1)C(CN1CCCC1)c1cccc(OCC(=O)O)c1 (stereo not given) [ICI-204448]
ED50 (Mus musculus): 5.2 mg/kg

CN(C(=O)Cc1ccc(C(F)(F)F)cc1)[C@H](CN1CCCC1)c1cccc(NS(C)(=O)=O)c1
Inhibition (Rattus norvegicus): 77% | ED50 (Mus musculus): 89 mg/kg

CN(C(=O)Cc1ccc(C(F)(F)F)cc1)C(CN1CCCC1)c1cccc(OCC(=O)O)c1 (racemic)
Inhibition (Rattus norvegicus): 93% | ED50 (Mus musculus): > 300 mg/kg
